Test results published in ChEMBL document CHEMBL1124774, “Synthesis and biological activity of some derivatives of rifamycin P” (1990).
Converted amounts (≈) assume the structure as drawn.

Columns and labels:
[1] = tested on: Mycolicibacterium fortuitum; test: In vitro activity of compound against rapidly growing Mycobacterium fortuitum 114; assay type: functional
Summary of the method: (§1)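 Medium was Middlebrook 7H10 agar with 2% glycerol and 10% OADC. Organisms from Loevenstein-Jensen slants were grown in 7H9 broth with 0.5% Tween and 10% OADC, adjusted to McFarland no. 1, and spotted with a multipoint inoculator. Sealed plates were incubated at 22, 30 or 37 °C for 4-20 days depending on strain.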

Streptococcus pyogenes [2] = test: Inhibitory concentration of compound against Streptococcus pyogenus septicemia in the mouse, administarted in OS route; assay type: functional
Summary of the method: (§2)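 Male and female CD1 mice (18-22 g) were infected ip with S. pyogenes C203, with the challenge set so untreated mice died within 48 h. Groups of five received a single treatment immediately after infection. ED50 was calculated from the percentage surviving at each dose on day 10.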

[3] = tested on: Mycolicibacterium fortuitum; test: In vitro activity of compound against rapidly growing Mycobacterium fortuitum 1287; assay type: functional; summary of the method: as §1
[4] = tested on: Mycolicibacterium smegmatis; test: In vitro activity of compound against rapidly growing Mycobacterium smegmatis 31; assay type: functional; summary of the method: as §1
[5] = tested on: Mycobacterium scrofulaceum; test: In vitro activity of compound against slowly growing Mycobacterium scrofulaceum 1297; assay type: functional; summary of the method: as §1
Enterococcus faecalis = test: In vitro antibacterial activity of compound against Streptococcus faecalis ATCC 7080.; assay type: functional
Summary of the method: (§3)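 Twofold microdilution MIC in Iso-Sensitest broth over 128-0.0001 µg/mL. Inoculum was 10^4 cfu/mL, with incubation at 37 °C for 18-24 h.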

[6] = tested on: Mycolicibacterium flavescens; test: In vitro activity of compound against rapidly growing Mycobacterium flavescens 1286; assay type: functional; summary of the method: as §1
Mycobacterium gordonae [7] = test: In vitro activity of compound against slowly growing Mycobacterium gordonae 1441; assay type: functional; summary of the method: as §1
Streptococcus pneumoniae = test: In vitro antibacterial activity of compound against Streptococcus pneumoniae UC 41; assay type: functional
Summary of the method: (§4)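 Streptococcal MICs were run by twofold microdilution in Todd-Hewitt broth over 128-0.0001 µg/mL. Inoculum was 10^4 cfu/mL, with incubation at 37 °C for 18-24 h.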

Escherichia coli = test: In vitro antibacterial activity of compound against Escherichia coli SKF 12140; assay type: functional
Mycolicibacterium phlei [8] = test: In vitro activity of compound against rapidly growing Mycobacterium phlei 141; assay type: functional; summary of the method: as §1
Mycobacterium kansasii [9] = test: In vitro activity compound against slowly growing Mycobacterium kansasii 1291; assay type: functional; summary of the method: as §1
Klebsiella pneumoniae = test: In vitro antibacterial activity of compound against Klebsiella pneumoniae ISM; assay type: functional
Mycobacterium marinum [10] = test: In vitro activity of compound against slowly growing Mycobacterium marinum 1393; assay type: functional; summary of the method: as §1
Streptococcus pyogenes [11] = test: Minimum inhibitory concentration of compound against Streptococcus pyogenus septicemia in the mouse; assay type: functional
Mycobacterium xenopi [12] = test: In vitro activity of compound against slowl growingy Mycobacterium xenopi 555; assay type: functional; summary of the method: as §1
Mycobacterium marinum [13] = test: In vitro activity of compound against slowly growing Mycobacterium marinum 1390; assay type: functional; summary of the method: as §1
[14] = tested on: Mycolicibacterium fortuitum; test: In vitro activity compound against rapidly growing Mycobacterium fortuitum 1440; assay type: functional; summary of the method: as §1
[15] = tested on: Staphylococcus epidermidis; test: In vitro antibacterial activity of compound against Staphylococcus epidermidis ATCC 12228; assay type: functional; summary of the method: as §3
Mycobacterium xenopi [16] = test: In vitro activity of compound against slowly growing Mycobacterium xenopi 556; assay type: functional; summary of the method: as §1
Mycobacterium kansasii [17] = test: In vitro activity compound against slowly growing Mycobacterium kansasii 1298; assay type: functional; summary of the method: as §1
Proteus vulgaris = test: In vitro antibacterial activity of compound against Proteus vulgaris X19H ATCC 881; assay type: functional
Mycobacterium marinum [18] = test: In vitro activity of compound against slowly growing Mycobacterium marinum 1394; assay type: functional; summary of the method: as §1
Mycobacterium marinum [19] = test: In vitro activity of compound against slowly growing Mycobacterium marinum 1388; assay type: functional; summary of the method: as §1
[20] = tested on: Mycolicibacterium smegmatis; test: In vitro activity of compound against rapidly growing Mycobacterium smegmatis 139; assay type: functional; summary of the method: as §1
Mycobacteroides chelonae = test: In vitro activity of compound against rapidly growing Mycobacterium chelonae 1443
[21] = tested on: Mycolicibacterium fortuitum; test: In vitro activity of compound against rapidly growing Mycobacterium fortuitum 140; assay type: functional; summary of the method: as §1
Mycobacterium marinum [22] = test: In vitro activity of compound against slowly growing Mycobacterium marinum 1391; assay type: functional; summary of the method: as §1
Mycobacterium avium [23] = test: 90% inhibition of the 20 Mycobacterium avium complex (MAC) clinical isolates
Mycobacterium gordonae [24] = test: In vitro activity of compound against slowly growing Mycobacterium gordonae 1294; assay type: functional; summary of the method: as §1
[25] = tested on: Mycolicibacterium flavescens; test: In vitro activity of compound against rapidly growing Mycobacterium flavescens 1284; assay type: functional; summary of the method: as §1
Mycobacterium kansasii [26] = test: In vitro activity of compound against slowly growing Mycobacterium kansasii 1299; assay type: functional; summary of the method: as §1
[27] = tested on: Mycobacterium scrofulaceum; test: In vitro activity of compound against slowly growing Mycobacterium scrofulaceum 1292; assay type: functional; summary of the method: as §1
[28] = tested on: Mycobacterium scrofulaceum; test: In vitro activity of compound against slowly growing Mycobacterium scrofulaceum 1293; assay type: functional; summary of the method: as §1
Mycobacterium avium [29] = test: Minimum inhibitory concentration of compound against 20 Mycobacterium avium complex (MAC) clinical isolates
Mycolicibacterium phlei [30] = test: In vitro activity of compound against rapidly growing Mycobacterium phlei 1289; assay type: functional; summary of the method: as §1
Streptococcus pyogenes [31] = test: Inhibitory concentration of compound against Streptococcus pyogenus septicemia in the mouse, administarted in subcutaneous route; assay type: functional; conditions: sc; summary of the method: as §2
Mycobacterium marinum [32] = test: In vitro activity of compound against slowly growing Mycobacterium marinum 1447; assay type: functional; summary of the method: as §1
Mycobacterium xenopi [33] = test: In vitro activity of compound against slowly growing Mycobacterium xenopi 554; assay type: functional; summary of the method: as §1
Mycobacterium xenopi [34] = test: In vitro activity compound against slowly growing Mycobacterium xenopi 1446; assay type: functional; summary of the method: as §1
Mycolicibacterium phlei [35] = test: In vitro activity of compound against rapidly growing Mycobacterium phlei 1283; assay type: functional; summary of the method: as §1
Pseudomonas aeruginosa = test: In vitro antibacterial activity of compound against Pseudomonas aeruginosa ATCC 10145; assay type: functional; summary of the method: as §3
[36] = tested on: Mycolicibacterium fortuitum; test: In vitro activity of compound against rapidly growing Mycobacterium fortuitum 645; assay type: functional; summary of the method: as §1
[37] = tested on: Mycolicibacterium fortuitum; test: In vitro activity of compound against rapidly growing Mycobacterium fortuitum 1285; assay type: functional; summary of the method: as §1
[38] = tested on: Mycolicibacterium fortuitum; test: In vitro activity of compound against rapidly growing Mycobacterium fortuitum 726; assay type: functional; summary of the method: as §1
Haemophilus influenzae = test: In vitro antibacterial activity of compound against Haemophilus influenzae ATCC 19418; assay type: functional
Mycobacterium avium [39] = test: 50% inhibition of the 20 Mycobacterium (MAC) avium complex clinical isolates; assay type: functional
Summary of the method: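 Agar-dilution MICs, 2-fold dilutions over 128-0.0001 μg/mL, on Middlebrook 7H10 agar with 2% glycerol and 10% OADC. Organisms from Loevenstein-Jensen slants were grown in 7H9 broth with 0.5% Tween and 10% OADC, adjusted to McFarland no. 1, and spotted with a multipoint inoculator. Plates were sealed and incubated at 22, 30 or 37 °C for 4-20 days depending on strain.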

Neisseria gonorrhoeae = test: In vitro antibacterial activity of compound against Neisseria gonorrhoeae ISM 68/126; assay type: functional
Mycobacterium marinum [40] = test: In vitro activity of compound against slowly growing Mycobacterium marinum 1392; assay type: functional; summary of the method: as §1
[41] = tested on: Mycolicibacterium fortuitum; test: In vitro activity compound against rapidly growing Mycobacterium fortuitum 1302; assay type: functional; summary of the method: as §1
Staphylococcus aureus = test: In vitro antibacterial activity of compound against Staphylococcus aureus Tour L 165; assay type: functional; summary of the method: as §3
[42] = tested on: Mycolicibacterium smegmatis; test: In vitro activity of compound against rapidly growing Mycobacterium smegmatis 1442; assay type: functional; summary of the method: as §1
Streptococcus pyogenes [43] = test: In vitro antibacterial activity of compound against Streptococcus pyogenes C 203 SKF 13400; assay type: functional; summary of the method: as §4
[44] = tested on: Mycobacterium scrofulaceum; test: In vitro activity of compound against slowly growing Mycobacterium scrofulaceum 1301; assay type: functional; summary of the method: as §1
[45] = tested on: Mycolicibacterium fortuitum; test: In vitro activity of compound against rapidly growing Mycobacterium fortuitum 646; assay type: functional; summary of the method: as §1

## CCN(CC)c1nc2c(s1)c1c(O)c3c(O)c(C)c4c(c32)C(=O)C(C)(O/C=C/C(OC)C(C)C(OC(C)=O)C(C)C(O)C(C)C(O)C(C)/C=C/C=C(/C)C(=O)N1)O4 (stereo not given)
[1]
  MIC: 16 µg/mL (≈ 19.8 µM)
Streptococcus pyogenes [2]
  ED50: 1.23 mg/kg
[3]
  MIC: 2 µg/mL (≈ 2.47 µM)
[4]
  MIC: 8 µg/mL (≈ 9.88 µM)
[5]
  MIC: 0.063 µg/mL (≈ 0.0778 µM)
Enterococcus faecalis
  MIC: 2 µg/mL (≈ 2.47 µM)
[6]
  MIC: 0.25 µg/mL (≈ 0.309 µM)
Mycobacterium gordonae [7]
  MIC: 2 µg/mL (≈ 2.47 µM)
Streptococcus pneumoniae
  MIC: 0.063 µg/mL (≈ 0.0778 µM)
Escherichia coli
  MIC: 32 µg/mL (≈ 39.5 µM)
Mycolicibacterium phlei [8]
  MIC: 0.032 µg/mL (≈ 0.0395 µM)
Mycobacterium kansasii [9]
  MIC: 2 µg/mL (≈ 2.47 µM)
Klebsiella pneumoniae
  MIC: 32 µg/mL (≈ 39.5 µM)
Mycobacterium marinum [10]
  MIC: 1 µg/mL (≈ 1.23 µM)
Streptococcus pyogenes [11]
  MIC: 0.135 µg/mL (≈ 0.167 µM)
Mycobacterium xenopi [12]
  MIC: 4 µg/mL (≈ 4.94 µM)
Mycobacterium marinum [13]
  MIC: 4 µg/mL (≈ 4.94 µM)
[14]
  MIC: 16 µg/mL (≈ 19.8 µM)
[15]
  MIC: 0.063 µg/mL (≈ 0.0778 µM)
Mycobacterium xenopi [16]
  MIC: 4 µg/mL (≈ 4.94 µM)
Mycobacterium kansasii [17]
  MIC: 0.25 µg/mL (≈ 0.309 µM)
Proteus vulgaris
  MIC: 32 µg/mL (≈ 39.5 µM)
Mycobacterium marinum [18]
  MIC: 1 µg/mL (≈ 1.23 µM)
Mycobacterium marinum [19]
  MIC: 2 µg/mL (≈ 2.47 µM)
[20]
  MIC: 8 µg/mL (≈ 9.88 µM)
Mycobacteroides chelonae
  MIC: > 128 µg/mL
[21]
  MIC: 16 µg/mL (≈ 19.8 µM)
Mycobacterium marinum [22]
  MIC: 1 µg/mL (≈ 1.23 µM)
Mycobacterium avium [23]
  MIC90: 2 µg/mL (≈ 2.47 µM)
Mycobacterium gordonae [24]
  MIC: 0.5 µg/mL (≈ 0.617 µM)
[25]
  MIC: 32 µg/mL (≈ 39.5 µM)
Mycobacterium kansasii [26]
  MIC: 2 µg/mL (≈ 2.47 µM)
[27]
  MIC: 0.032 µg/mL (≈ 0.0395 µM)
[28]
  MIC: 0.125 µg/mL (≈ 0.154 µM)
Mycobacterium avium [29]
  MIC: 0.5 µg/mL (≈ 0.617 µM)
Mycolicibacterium phlei [30]
  MIC: 2 µg/mL (≈ 2.47 µM)
Streptococcus pyogenes [31]
  ED50: 1.62 mg/kg
Mycobacterium marinum [32]
  MIC: 1 µg/mL (≈ 1.23 µM)
Mycobacterium xenopi [33]
  MIC: 2 µg/mL (≈ 2.47 µM)
Mycobacterium xenopi [34]
  MIC: 4 µg/mL (≈ 4.94 µM)
Mycolicibacterium phlei [35]
  MIC: 0.125 µg/mL (≈ 0.154 µM)
Pseudomonas aeruginosa
  MIC: 8 µg/mL (≈ 9.88 µM)
[36]
  MIC: 2 µg/mL (≈ 2.47 µM)
[37]
  MIC: 16 µg/mL (≈ 19.8 µM)
[38]
  MIC: 32 µg/mL (≈ 39.5 µM)
Haemophilus influenzae
  MIC: 0.5 µg/mL (≈ 0.617 µM)
Mycobacterium avium [39]
  MIC50: 2 µg/mL (≈ 2.47 µM)
Neisseria gonorrhoeae
  MIC: 0.5 µg/mL (≈ 0.617 µM)
Mycobacterium marinum [40]
  MIC: 1 µg/mL (≈ 1.23 µM)
[41]
  MIC: 2 µg/mL (≈ 2.47 µM)
Staphylococcus aureus
  MIC: 0.125 µg/mL (≈ 0.154 µM)
[42]
  MIC: 8 µg/mL (≈ 9.88 µM)
Streptococcus pyogenes [43]
  MIC: 0.125 µg/mL (≈ 0.154 µM)
[44]
  MIC: 2 µg/mL (≈ 2.47 µM)
[45]
  MIC: 32 µg/mL (≈ 39.5 µM)
